The test system of data set [1] is Vero. The data set is described as follows: Cytotoxicity against African green monkey Vero cells incubated for 48 hrs by MTT assay. To be noted: Chlorocebus sabaeus. A general note: Formazan colour is commonly taken as a measure of viable cells.
A short description of data set [2]: Elimination half-life in Sprague-Dawley rat plasma at 30 mg/kg, po measured up to 24 hrs. It is filed as ADME, organism-based. The conditions noted are these: read-out: beta t1/2 (converted). In a few lines:
(§1)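 Male SD rats (180–200 g), three per route, dosed as free base content. Oral formulation in 0.5% carboxymethyl cellulose; intravenous formulation in normal saline. Sampling at 5, 15, 30 min and 1, 1.5, 2, 4, 6, 8, 12, 24 h; plasma kept at -80 °C. Non-compartmental parameters; F = (AUCpo×dose iv)/(AUCiv×dose po).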

Data set [3] is described as follows: Elimination half-life in Sprague-Dawley rat plasma at 3 mg/kg, iv measured up to 24 hrs. It is filed as ADME, organism-based. The conditions noted are these: read-out: beta t1/2 (converted). In a few lines: as §1
Data set [4] is described as follows: Tmax in Sprague-Dawley rat plasma at 30 mg/kg, po measured up to 24 hrs. It is filed as ADME, organism-based. In a few lines:
as §1

Data set [5] is described as follows: Cmax in Sprague-Dawley rat plasma at 30 mg/kg, po measured up to 24 hrs. It is filed as ADME, organism-based. On the set-up: route oral, dose 30 mg/kg, time <=24. The procedure, abridged:
as §1

Data set [6] can be described thus: Cmax in Sprague-Dawley rat plasma at 3 mg/kg, iv measured up to 24 hrs. Format: ADME, organism-based. On the set-up: route intravenous, dose 3 mg/kg, time <=24. In a few lines: as §1
Data set [7] is described as follows: AUC(0 to t) in Sprague-Dawley rat plasma at 30 mg/kg, po measured up to 24 hrs. Also on record: route oral, dose 30 mg/kg, time <=24. It is filed as ADME, organism-based. In a few lines: as §1
A short description of data set [8]: AUC(0 to t) in Sprague-Dawley rat plasma at 3 mg/kg, iv measured up to 24 hrs. Format: ADME, organism-based. On the set-up: route intravenous, dose 3 mg/kg, time <=24. The procedure, abridged:
as §1

The nature of data set [9]: AUC(0 to infinity) in Sprague-Dawley rat plasma at 30 mg/kg, po measured up to 24 hrs. Also on record: route oral, dose 30 mg/kg, time <=24. Format: ADME, organism-based. In a few lines: as §1
The nature of data set [10]: AUC(0 to infinity) in Sprague-Dawley rat plasma at 3 mg/kg, iv measured up to 24 hrs. It is filed as ADME, organism-based. On the set-up: route intravenous, dose 3 mg/kg, time <=24. The procedure, abridged:
as §1

A short description of data set [11]: Mean residence time (0 to infinity) in Sprague-Dawley rat at 30 mg/kg, po measured up to 24 hrs. To be noted: in vivo. It is filed as ADME, organism-based. In a few lines:
as §1

The nature of data set [12]: Mean residence time (0 to infinity) in Sprague-Dawley rat at 3 mg/kg, iv measured up to 24 hrs. Format: ADME, organism-based. To be noted: in vivo. The procedure, abridged: as §1
Data set [13] in a line: Oral bioavailability in Sprague-Dawley rat at 30 mg/kg. It is filed as ADME, organism-based. To be noted: in vivo. The procedure, abridged: as §1
Data set [14] in a line: Apparent permeability in human Caco-2 cells at 50 uM after 1 hr by UPLC analysis. Format: ADME, cell-based. In a few lines: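 Caco-2 cells grown 21 days on Transwell inserts (0.4 µm pores) into monolayers with TEER above 500 Ω×cm² before and after transport. Compound at 50 µM added apically, 1 h at 37 °C. Transported compound quantified by UPLC; Papp = (dQ/dt)/(C0×A).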

The nature of data set [15]: Metabolic stability in mouse liver microsomes assessed as parent compound remaining at 10 micromol/L measured after 30 mins in presence of NADPH generating system by LC-MS/MS analysis. To be noted: dose 10 µmol/L, read-out: Stabilty. It is filed as ADME, Microsome. In a few lines:
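Mouse liver microsomes (0.5 mg/mL protein), compound at 10 μmol/L, in Tris-HCl with an NADPH-generating system that starts the reaction. Incubated in duplicate at 37 °C for 30 min; stopped with ice-cold acetonitrile containing internal standard. Supernatant analysed by LC-MS/MS; remaining amount normalised to time zero. Inactivated microsomes served as negative control.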

Data set [16] can be described thus: Plasma protein binding in mouse at 5 uM after 5 hrs by LC-MS/MS based equilibrium dialysis method. To be noted: read-out: PPB (converted). Format: ADME, cell-free. In a few lines:
(§2)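 Equilibrium dialysis: compound spiked at 5 μM (1% DMSO) into pre-warmed 37 °C plasma, dialysed against phosphate buffer (1% DMSO) for 5 h at 37 °C with shaking at 100 rpm. Both compartments analysed by LC-MS/MS.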
Background: In equilibrium dialysis free small molecules cross a membrane that holds back macromolecules.

Data set [17] in a line: Plasma protein binding in rat at 5 uM after 5 hrs by LC-MS/MS based equilibrium dialysis method. Format: ADME, cell-free. To be noted: read-out: PPB (converted). In a few lines: as §2
Data set [18] is described as follows: Plasma protein binding in dog at 5 uM after 5 hrs by LC-MS/MS based equilibrium dialysis method. It is filed as ADME, cell-free, Canis lupus familiaris. To be noted: read-out: PPB (converted). The procedure, abridged: as §2
A short description of data set [19]: Plasma protein binding in monkey at 5 uM after 5 hrs by LC-MS/MS based equilibrium dialysis method. The conditions noted are these: rhesus monkey, read-out: PPB (converted). It is filed as ADME, cell-free, Macaca mulatta. In a few lines: as §2
The nature of data set [20]: Plasma protein binding in human at 5 uM after 5 hrs by LC-MS/MS based equilibrium dialysis method. It is filed as ADME, cell-free. The conditions noted are these: read-out: PPB (converted). In a few lines: as §2
The nature of data set [21]: Acute toxicity in po dosed ICR mouse assessed as animal survival administered as single dose and observed for 7 days. Format: organism-based. To be noted: in vivo, time 7 day. The procedure, abridged:
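Female ICR mice (18 to 21 g), ten animals, given one oral dose of 1.5 g/kg. The number surviving was recorded after 7 days of observation.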

A short description of data set [22]: Genotoxicity in Salmonella typhimurium TA98 incubated for 48 to 72 hrs by mini-Ames test. Format: toxicity. The conditions noted are these: salmonella enterica subsp. enterica serovar typhimurium; time 48-72 hrs. The procedure, abridged:
(§3)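 Mini-Ames test with Salmonella typhimurium TA98 and TA100, with 10% S9 mix or PBS, in top agar poured onto minimal agar in 6-well plates. Up to 1000 μg/well; DMSO solvent control. Incubated 37 °C for 48–72 h; revertants counted manually. Called positive at a dose-related increase of at least 2-fold over the solvent control.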

Data set [23] can be described thus: Genotoxicity in Salmonella typhimurium TA100 incubated for 48 to 72 hrs by mini-Ames test. Format: toxicity. To be noted: salmonella enterica subsp. enterica serovar typhimurium; time 48-72 hrs. In a few lines: as §3
In general terms: In the Ames test, an excess of revertant colonies over the control signals mutagenicity.

In data set [24] the target is Voltage-gated inwardly rectifying potassium channel KCNH2 (Homo sapiens, UniProt Q12809). The data set is described as follows: Inhibition of human ERG expressed in CHO cells by manual patch clamp assay. Format: cell-based. In a few lines: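 CHO cells stably expressing hERG, cultured at least 24 h, then recorded by whole-cell voltage-clamp patch clamp.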

We go through one compound from ChEMBL document CHEMBL4680154, “The optimization of xanthine derivatives leading to HBK001 hydrochloride as a potent dual ligand targeting DPP-IV and GPR119” (Eur J Med Chem, 2020).

Structures are written as SMILES.

Voltage-gated inwardly rectifying potassium channel KCNH2, sequence (Q12809 whole entry): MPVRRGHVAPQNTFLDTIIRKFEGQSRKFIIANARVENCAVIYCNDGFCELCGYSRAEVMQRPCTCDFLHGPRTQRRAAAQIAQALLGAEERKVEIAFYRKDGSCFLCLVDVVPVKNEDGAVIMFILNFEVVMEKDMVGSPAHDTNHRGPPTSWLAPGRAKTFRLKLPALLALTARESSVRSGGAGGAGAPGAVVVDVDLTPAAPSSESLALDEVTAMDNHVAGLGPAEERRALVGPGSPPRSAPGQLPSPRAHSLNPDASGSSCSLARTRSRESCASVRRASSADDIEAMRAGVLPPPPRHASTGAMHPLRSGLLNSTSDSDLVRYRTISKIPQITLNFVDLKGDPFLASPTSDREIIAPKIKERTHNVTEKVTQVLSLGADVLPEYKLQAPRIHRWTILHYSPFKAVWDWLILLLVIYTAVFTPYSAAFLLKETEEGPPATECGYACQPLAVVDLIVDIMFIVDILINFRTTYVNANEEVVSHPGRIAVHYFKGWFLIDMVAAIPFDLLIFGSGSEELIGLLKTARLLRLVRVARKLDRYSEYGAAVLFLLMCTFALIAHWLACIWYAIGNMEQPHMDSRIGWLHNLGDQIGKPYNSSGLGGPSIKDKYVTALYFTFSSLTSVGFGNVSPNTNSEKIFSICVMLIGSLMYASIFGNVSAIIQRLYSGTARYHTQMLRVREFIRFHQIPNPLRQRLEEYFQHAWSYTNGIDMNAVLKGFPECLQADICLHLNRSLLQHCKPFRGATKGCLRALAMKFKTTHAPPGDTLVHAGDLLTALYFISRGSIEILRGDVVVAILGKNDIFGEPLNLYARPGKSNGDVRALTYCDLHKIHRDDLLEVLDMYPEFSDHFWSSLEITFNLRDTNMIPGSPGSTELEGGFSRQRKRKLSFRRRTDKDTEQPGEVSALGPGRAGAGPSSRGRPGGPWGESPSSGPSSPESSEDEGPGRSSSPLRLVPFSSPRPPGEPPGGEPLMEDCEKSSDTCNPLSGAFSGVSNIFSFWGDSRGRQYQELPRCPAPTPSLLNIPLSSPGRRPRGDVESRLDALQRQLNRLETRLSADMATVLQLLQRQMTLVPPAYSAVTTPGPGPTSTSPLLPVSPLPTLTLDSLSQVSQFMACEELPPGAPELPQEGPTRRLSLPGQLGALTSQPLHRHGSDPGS

Consider `CC#CCn1c(N2CCC[C@@H](N)C2)nc2c1c(=O)n(CCCN1CCN(c3nc(-c4ccccc4)no3)CC1)c(=O)n2C.Cl`, for which the IC50 (usually the concentration at which inhibition is half-maximal) in data set [1] is greater than 64 µg/mL; in data set [24], 4.9 µM. In addition, the half-life in [2] was 1.08 h; in data set [3], 0.63 h. Also, the time of peak concentration (Tmax) – broadly, the time from dosing to the highest level – in [4] came to 1.33 h. Besides, the maximum concentration (Cmax) (usually the peak of the concentration-time curve) in data set [5] was 226 ng/mL; in data set [6], 416 ng/mL. For the same compound, the AUC(0-t) (as a rule, the area under the concentration-time curve up to a stated or last time point) at 24 h is 623 ng·h/mL in data set [7] and 147 ng·h/mL in data set [8]. Also, the AUC(0-inf) (usually total exposure, with the tail of the curve extrapolated) in data set [9] came to 656 ng·h/mL; in [10], 167 ng·h/mL. Further, the MRT inf (usually a mean duration of stay, worked out from the concentration-time curve) in data set [11] worked out at 2.22 h; in data set [12] it was 0.73 h. In data set [13], the bioavailability (in general, the share of a dose that reaches the circulation, judged against a reference dose that is usually intravenous) came out at 42.4%. For the same compound, the apparent permeability (Papp) (as a rule, the rate of passage across a membrane or cell layer, normalised by area and donor concentration) at 1 h, 50 µM in data set [14] was determined as 19.1 ×10⁻⁶ cm/s. Moreover, the remaining at 0.5 h, 10 µM in data set [15] worked out at 49.3%. For the same compound, the fraction unbound at 5 h, 5 µM in data set [16] is 0.015; in data set [17] it was 0.039; in data set [18], 0.037; in [19], 0.04; in data set [20], 0.028. The LD50 (in general, the dose at which mortality reaches 50%) at 168 h in [21] is greater than 1500 mg/kg. Also, the Activity entry in data set [22] and in [23] was “Non-Toxic” each time.
